Assay outcomes from PubChem BioAssay.
NR2E3 ag-1 = NR2E3 agonists in two-hybrid cells, primary screen, cell-based, luminescence, CHO-S, Gal4-NCOR/VP16-NR2E3; Photoreceptor-specific nuclear receptor (Homo sapiens), Q9Y5X4; luciferase; inhibition of corepressor binding, % at 3.98 µM; 360,000 compounds, 0.35% hits; AID 602229, 2012;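 active = inhibition above the mean of all tested compounds plus 3 SD, cut at about 70% in these data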;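 also: 0% = DMSO with NR2E3 transfected cells and 100% = cells lacking NR2E3 construct; higher means lower luciferase signal from less NR2E3 corepressor binding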
Target sequence (Q9Y5X4 whole entry, looked up, the tested form may be a part): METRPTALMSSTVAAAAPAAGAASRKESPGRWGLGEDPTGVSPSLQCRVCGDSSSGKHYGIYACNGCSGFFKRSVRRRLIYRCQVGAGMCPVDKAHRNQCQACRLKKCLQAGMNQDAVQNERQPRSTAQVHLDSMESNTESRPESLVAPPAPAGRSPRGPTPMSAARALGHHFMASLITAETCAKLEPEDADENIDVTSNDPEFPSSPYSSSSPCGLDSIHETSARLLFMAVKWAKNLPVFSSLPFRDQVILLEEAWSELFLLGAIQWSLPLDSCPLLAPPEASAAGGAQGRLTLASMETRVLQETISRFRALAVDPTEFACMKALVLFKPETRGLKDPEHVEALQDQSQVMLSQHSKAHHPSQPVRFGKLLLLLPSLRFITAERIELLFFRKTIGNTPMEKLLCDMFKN
Myeloid diff 2 = induction of myeloid progenitor differentiation, primary screen, cell-based, flow cytometry, MLPCN library | ER-HoxA9 myeloid progenitors, lysozyme-GFP differentiation | calls only at 10 µM | AID 624256, 2012 | 360,000 compounds, 1% hits;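 active = normalized GFP-positive differentiation at or above the plate's own cutoff, the solvent-only control mean plus 3 SD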;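 also: cells exposed to compound for four days before flow analysis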
T cell HTS = modulators of CD8 T cell-vesicle binding, primary screen, mouse 2C CD8+ T cells, flow cytometry; 2C CD8+ T cell-vesicle binding; stronger effect = lower value; response (vesicle binding), % at 7 µM; AID 2052, 2009; 330,000 compounds, 0.068% hits;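 active = response, share of CD8 T cells binding vesicles, and their 90th percentile fluorescence all below set limits, cut at about 80% in these data, passing the limit was not always enough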;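 also: values below 100% mean blocked vesicle binding to the CD8+ T cells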
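Material: 2C TCR transgenic mouse naive CD8+ T cells, MACS-purified. Also added: QL9-charged Drosophila Ld/ICAM-1/B7-1 vesicles. Timing: binding 1.5 h at 37 °C. Measured by: high-throughput flow cytometry with anti-B7-1 and anti-CD8 staining. Read-out: percent CD8+ FL2 mean versus row control. Controls: Unloaded micro-vesicles (low), QL9 vesicles with 0.7% DMSO (high).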
GAA850 FXN act = FXN promoter activators, primary screen, cell-based, luciferase luminescence, HEK293 lucGAA850. AID 540364, 2011. 360,000 compounds, 0.56% hits. HEK293 lucGAA850 FXN promoter luciferase reporter, 24 h; percent of 10 µM SAHA response. activation, % at 6 µM;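 active = activation above the average of all compounds screened plus 3 SD, cutoff fixed separately per campaign, cut at about 7.5% in these data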;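 also: 0% = DMSO wells and 100% = 10 µM SAHA wells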
NR2E3 ag-2 = inhibitors of NR2E3-RetCOR corepressor binding, primary screen, NR2E3 agonist project, biochemical, TR-FRET, GST-NR2E3, biotin-RetCOR. Photoreceptor-specific nuclear receptor (Homo sapiens), Q9Y5X4. 1536-well. inhibition of corepressor binding, % at 4.78 µM. 320,000 compounds, 0.12% hits. AID 2300, 2010;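 active = percent inhibition above the cutoff of mean plus 3 SD of all tested compounds, set per screening campaign, cut at about 20% in these data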;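 also: 0% = DMSO wells and 100% = biotin wells as full block of FRET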
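Test system: GST-NR2E3 and biotin-RetCOR proteins | Quantity: 1.35 nM GST-tagged NR2E3 final | Medium: Tris pH 7.5 | Also added: 7 nM biotin-RetCOR | Dosing: Compound at 4.8 µM, single dose | Timing: 5 h at 4 °C | Detection: Time-resolved FRET | Read-out basis: Percent inhibition | Benchmarks: Biotin wells as high control, 0.6% DMSO wells as low control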
NR2E3 ag confirm = NR2E3 agonist confirmation in cells, cell-based, luminescence, CHO-S two-hybrid | inhibition, % at 3.98 µM | AID 624378, 2012 | 2,300 compounds, 51% hits | shares compounds with NR2E3 ag-1 | CHO-S mammalian two-hybrid NR2E3-NCOR, luciferase luminescence;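 active = average inhibition above a cutoff equal to the mean inhibition of all tested compounds plus one SD, cut at about 70% in these data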;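 also: 0% = DMSO in NR2E3 cells and 100% = DMSO in cells lacking NR2E3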
VP16 counter = GAL4-VP16 reporter modulators, confirmation, counter-screen for NR2E3 agonist project, cell-based, luminescence, CHO-S, high throughput; shares compounds with NR2E3 ag-1; CHO-S GAL4-VP16 luciferase reporter; inhibition, % at 3.98 µM; 2,300 compounds, 29% hits; AID 624379, 2012;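 active = mean inhibition above a cutoff equal to the average over all tested compounds plus one standard deviation, cut at about 70% in these data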;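 also: luciferase from a UAS reporter driven by GAL4-VP16 transactivation; 0% = DMSO with VP16-transfected cells and 100% = DMSO with cells lacking VP16; higher means less reporter light so more repression of VP16 activity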
Numbers without * were called inactive; i = inactive; u = inconclusive; x = no result given. An excerpt weighted towards active compounds, which were near 2% of everything screened.

SMILES	NR2E3 ag-1	Myeloid diff 2	T cell HTS	GAA850 FXN act	NR2E3 ag-2	NR2E3 ag confirm	VP16 counter
O=c1[nH][nH]c2c1[C@H](c1ccc(F)cc1)O[C@H](C1CCCCC1)C2	-19.1	i	x	x	x	x	x
O=C(CSc1ccccc1)N1CCC(N2CCC(C(=O)N3CCCC3)CC2)CC1	88.1*	i	i	-0.4	-1.6	-9.3	-3.1
COC(=O)c1c(N)[nH]c(C(=O)c2ccccc2)c1-c1ccccc1Br	1.2	i	x	x	x	x	x
Cc1cccc(-c2nnc3sc(-c4ccccc4)nn23)c1	-18.1	i	476.9	5.6	-5.0	x	x
Cc1ccc2c(c1)[nH]c1c(N3CCN(Cc4ccccc4)CC3)ncnc12	58.8	i	191.8	-0.9	-0.6	86.4*	73.9*
CC(=O)C1=C(c2ccc(Br)cc2)C(=O)c2ccccc2C1=O	103.4*	u	286.6	-17.5	-1.1	98.6*	92.3*
O=C(/C=C/c1ccc(Cl)cc1)N1CCN(CCN2C(=O)c3cccc4cccc(c34)C2=O)CC1	11.5	i	x	-0.9	x	x	x
CC(=O)c1cn(CC(=O)Nc2ccc(C)cc2C)c2ccccc12	53.7	i	224.0	-5.2	4.3	76.9*	48.9
COc1cccc(OCCn2cc(C(C)=O)c3ccccc32)c1	64.8	i	315.6	0.5	4.6	79.6*	63.7
CN(C(=O)c1cccc(NC(=O)Cc2cccc(NC(=O)C3CCCN(C(=O)c4ccccc4)C3)c2)c1)C1CCC1 (configuration not stated)	-51.7	i	x	0.5	x	x	x
CC(=O)C(Cc1cnc(Cl)s1)(Cc1cnc(Cl)s1)C(C)=O	-0.2	i	425.7	1.6	0.4	x	x
CC(=O)Oc1c(I)cc(I)cc1C(=O)Nc1ccc(Cl)cc1	105.5*	i	324.7	-1.0	2.0	99.0*	87.5*
c1ccc(CN2CCN(c3ncnc4c3[nH]c3ccccc34)CC2)cc1	69.8	i	252.2	-0.3	1.8	x	x
C=C(C)Cn1c2ccc(NC(=O)CCc3cccc(Cl)c3)cc2c(=O)n1C	-25.1	i	x	-4.4	x	x	x
Cc1ccc(S(=O)(=O)N2CCCCC2)cc1NCC(=O)Nc1ccc(Br)cc1F	54.3	i	x	-3.0	x	81.2*	72.2*
S=C(NCc1ccccc1)Nc1cccc2cnccc12	66.0	i	233.2	-3.7	-1.4	78.0*	59.8
COc1cccc(NC(=O)c2sc3nc4n(c(=O)c3c2C)CCC4)c1	-50.2	u	391.9	4.0	1.0	x	x
CC1(C(=O)Nc2ccc3[nH]ncc3c2)CCN1C(=O)Cc1ccc(-c2ccccc2)cc1 (configuration not stated)	52.6	i	x	-1.1	x	77.7*	64.6
N#C/C(=C\c1ccc(N2CCOCC2)c([N+](=O)[O-])c1)c1nc2ccccc2[nH]1	-27.3	i	246.4	2.3	-2.0	x	x
CCOC(=O)[C@]12CCCC=C1N(CCC1=CCCCC1)C(=O)[C@H](CC(=O)NCc1ccccc1)C2	x	i	x	x	x	x	x
COc1cc(C(=O)Nc2cc3c(cc2N2CCCCC2)n(C)c(=O)n3C)cc(OC)c1OC	-27.7	i	400.3	2.2	1.8	x	x
